Test results published in ChEMBL document CHEMBL3621084, “Discovery of 2-Pyridinone Aminals: A Prodrug Strategy to Advance a Second Generation of HIV-1 Integrase Strand Transfer Inhibitors” (J Med Chem, 2015).
Values after ≈ are worked out from the molar mass of the structure shown.

Columns and labels:
[1] = system: Human immunodeficiency virus 1; experiment: Antiviral activity against HIV1 infected in human MT4 cells expressing GFP incubated for 48 to 72 hrs in absence of 50% normal human serum by multiple round viral replication kinetics assay; type: functional
[2] = system: Human immunodeficiency virus 1; experiment: Antiviral activity against HIV1 infected in human MT4 cells expressing GFP incubated for 48 to 72 hrs in presence of 50% normal human serum by multiple round viral replication kinetics assay; type: functional
[3] = system: Human immunodeficiency virus 1; experiment: Resistance index, ratio of IC50 for antiviral activity against HIV1 expressing integrase E92Q mutant to IC50 for antiviral activity against HIV1 expressing wild type integrase; type: functional
Procedure, shortened: (§1)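 Fold shift computed as the inflection point (IP) against mutant HIV-1 divided by the IP against wild-type virus. Both IPs come from a kinetic HIV replication (viral kinetics) potency assay run in 50% normal human serum (NHS).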

[4] = system: Human immunodeficiency virus 1; experiment: Resistance index, ratio of IC50 for antiviral activity against HIV1 expressing integrase Y143R mutant to IC50 for antiviral activity against HIV1 expressing wild type integrase; type: functional; procedure, shortened: as §1
[5] = system: Human immunodeficiency virus 1; experiment: Resistance index, ratio of IC50 for antiviral activity against HIV1 expressing integrase Q148R mutant to IC50 for antiviral activity against HIV1 expressing wild type integrase; type: functional; procedure, shortened: as §1
[6] = Plasma clearance in Wistar-Hanover rat at 0.2 mg/kg, iv by LC-MS/MS method; type: ADME, organism-based
[7] = Volume of distribution at steady state in Wistar-Hanover rat at 0.2 mg/kg, iv by LC-MS/MS method; type: ADME, organism-based; details: in vivo, read-out: Vdss
[8] = AUC (0 to infinity) in Wistar-Hanover rat at 2 mg/kg, po by LC-MS/MS method; type: ADME, organism-based; parameters: dose 2 mg/kg, route oral, time infinity; details: in vivo
[9] = Oral bioavailability in Wistar-Hanover rat at 2 mg/kg by LC-MS/MS method; type: ADME, organism-based; details: in vivo
[10] = Volume of distribution at steady state in beagle dog at 0.5 mg/kg, iv by LC-MS/MS method; type: ADME, organism-based, Canis lupus familiaris; details: in vivo, read-out: Vdss
Canis familiaris [11] = experiment: (§2) AUC (0 to infinity) in beagle dog at 2 mg/kg, po by LC-MS/MS method; type: ADME, organism-based, Canis lupus familiaris; parameters: dose 2 mg/kg, route oral, time infinity; details: in vivo
Canis familiaris [12] = experiment: (§3) Oral bioavailability in beagle dog at 2 mg/kg by LC-MS/MS method; type: ADME, organism-based, Canis lupus familiaris; details: in vivo
[13] = Half life in beagle dog at 0.5 mg/kg, iv by LC-MS/MS method; details: in vivo
[14] = Half life in Wistar-Hanover rat at 0.2 mg/kg, iv by LC-MS/MS method; details: in vivo
[15] = Solubility in FaSSiF at pH 6.5 at room temperature incubated for 4 hrs; type: physicochemical
[16] = Permeability in LLC-PK1 cells at 1 uM incubated for 3 hrs by LC-MS/MS method; type: ADME, cell-based, Sus scrofa; details: pig, read-out: permeability
[17] = Permeability in MDCK2 cells at 1 uM incubated for 3 hrs by LC-MS/MS method; type: ADME, cell-based, Canis lupus familiaris, MDCK-II; details: dog, MDCK; read-out: permeability
Canis familiaris [18] = experiment: AUC (0 to infinity) in beagle dog assessed as c(1R,2S,5R)-8'-(3-chloro-4-fluorobenzyl)-6'-hydroxy-1-(hydroxymethyl)-2'-methyl-9',10'-dihydro-1'H-spiro[bicyclo[3.1.0]hexane-2,3'-imidazo[5,1-a][2,6]naphthyridine]-1',5',7'(2'H,8'H)-trione evel at 2 mg/kg, po by LC-MS/MS method; type: ADME, organism-based, Canis lupus familiaris; parameters: dose 2 mg/kg, route oral, time infinity; details: in vivo
Procedure, shortened: (§4)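 Oral rising-dose studies were run in beagle dogs with prodrugs, at doses normalized to account for the promoiety so that they give the actual parent dose administered. The read-out was plasma exposure (AUC) of the parent compound.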

Canis familiaris [19] = experiment: AUC (0 to infinity) in beagle dog assessed as (1R,2S,5R)-8'-(3-chloro-4-fluorobenzyl)-6'-hydroxy-1-(hydroxymethyl)-2'-methyl-9',10'-dihydro-1'H-spiro[bicyclo[3.1.0]hexane-2,3'-imidazo[5,1-a][2,6]naphthyridine]-1',5',7'(2'H,8'H)-trione level at 30 mg/kg, po by LC-MS/MS method; type: ADME, organism-based, Canis lupus familiaris; parameters: dose 30 mg/kg, route oral, time infinity; details: in vivo; procedure, shortened: as §4
[20] = AUC (0 to infinity) in portal vein of portal vein-cannulated beagle dog at 10 mg/kg, po by LC-MS/MS method; type: ADME, organism-based, Canis lupus familiaris; parameters: dose 10 mg/kg, time infinity, route oral
Procedure, shortened: (§5)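 Portal vein-cannulated dogs received the prodrugs orally at doses normalized to 10 mg/kg of the parent molecule. Prodrug and parent concentrations were determined in plasma collected from the portal and jugular veins, and AUC was derived for each analyte at each site.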

[21] = AUC (0 to infinity) in jugular vein of portal vein-cannulated beagle dog at 10 mg/kg, po by LC-MS/MS method; type: ADME, organism-based, Canis lupus familiaris; parameters: dose 10 mg/kg, time infinity, route oral; procedure, shortened: as §5
[22] = (§6) AUC (0 to infinity) in portal vein of portal vein-cannulated beagle dog assessed as (1R,2S,5R)-8'-(3-chloro-4-fluorobenzyl)-6'-hydroxy-1-(hydroxymethyl)-2'-methyl-9',10'-dihydro-1'H-spiro[bicyclo[3.1.0]hexane-2,3'-imidazo[5,1-a][2,6]naphthyridine]-1',5',7'(2'H,8'H)-trione level at 10 mg/kg, po by LC-MS/MS method; type: ADME, organism-based, Canis lupus familiaris; parameters: dose 10 mg/kg, route oral, time infinity; details: in vivo; procedure, shortened: as §5
[23] = as §6, with “in jugular” for “in portal”; type: ADME, organism-based, Canis lupus familiaris; parameters: dose 10 mg/kg, time infinity, route oral; details: in vivo; procedure, shortened: as §5
[24] = Stability in SGF at pH 1.8 at 37 °C incubated for 4 hrs
[25] = Stability in FaSSiF at pH 6.5 at 37 °C incubated for 4 hrs
Canis familiaris [26] = experiment: AUC (0 to infinity) in beagle dog assessed as (1R,2R,5S)-8'-(3-chloro-4-fluorobenzyl)-6'-hydroxy-2'-((S)-2-hydroxypropyl)-9',10'-dihydro-1'H-spiro[bicyclo[3.1.0]hexane-2,3'-imidazo[5,1-a][2,6]naphthyridine]-1',5',7'(2'H,8'H)-trione level at 2 mg/kg, po by LC-MS/MS method; type: ADME, organism-based, Canis lupus familiaris; parameters: dose 2 mg/kg, time infinity, route oral; details: in vivo; procedure, shortened: as §4
Canis familiaris [27] = experiment: AUC (0 to infinity) in beagle dog assessed as (1R,2R,5S)-8'-(3-chloro-4-fluorobenzyl)-6'-hydroxy-2'-((S)-2-hydroxypropyl)-9',10'-dihydro-1'H-spiro[bicyclo[3.1.0]hexane-2,3'-imidazo[5,1-a][2,6]naphthyridine]-1',5',7'(2'H,8'H)-trione level at 10 mg/kg, po by LC-MS/MS method; type: ADME, organism-based, Canis lupus familiaris; parameters: dose 10 mg/kg, time infinity, route oral; details: in vivo; procedure, shortened: as §4
[28] = (§7) AUC (0 to infinity) in portal vein of portal vein-cannulated beagle dog assessed as (1R,2R,5S)-8'-(3-chloro-4-fluorobenzyl)-6'-hydroxy-2'-((S)-2-hydroxypropyl)-9',10'-dihydro-1'H-spiro[bicyclo[3.1.0]hexane-2,3'-imidazo[5,1-a][2,6]naphthyridine]-1',5',7'(2'H,8'H)-trione level at 10 mg/kg, po by LC-MS/MS method; type: ADME, organism-based, Canis lupus familiaris; parameters: dose 10 mg/kg, route oral, time infinity; details: in vivo; procedure, shortened: as §5
[29] = as §7, with “in jugular” for “in portal”; type: ADME, organism-based, Canis lupus familiaris; parameters: dose 10 mg/kg, route oral, time infinity; details: in vivo; procedure, shortened: as §5
Canis familiaris [30] = experiment: AUC (0 to infinity) in beagle dog assessed as (1R,2R,5S)-8'-(3-chloro-4-fluorobenzyl)-6'-hydroxy-2'-((S)-2-hydroxypropyl)-9',10'-dihydro-1'H-spiro[bicyclo[3.1.0]hexane-2,3'-imidazo[5,1-a][2,6]naphthyridine]-1',5',7'(2'H,8'H)-trione level at 100 mg/kg, po by LC-MS/MS method; type: ADME, organism-based, Canis lupus familiaris; parameters: dose 100 mg/kg, time infinity, route oral; details: in vivo; procedure, shortened: as §4
[31] = Plasma clearance in beagle dog at 0.5 mg/kg, iv by LC-MS/MS method; type: ADME, organism-based, Canis lupus familiaris
[32] = as §2; type: ADME, organism-based, Canis lupus familiaris; parameters: dose 2 mg/kg, route oral, time infinity; details: beagle, in vivo
[33] = as §3; type: ADME, organism-based, Canis lupus familiaris; details: beagle, in vivo
[34] = Protein binding in beagle dog plasma at 2.5 uM incubated for 4 hrs by LC-MS/MS detection based equilibrium dialysis method; type: ADME, cell-free, Canis lupus familiaris; details: read-out: PPB (converted)
[35] = Protein binding in human plasma at 2.5 uM incubated for 4 hrs by LC-MS/MS detection based equilibrium dialysis method; type: ADME, cell-free; details: read-out: PPB (converted)
Cytochrome P450 3A4 = Cytochrome P450 3A4 (Homo sapiens, UniProt P08684); experiment: Time dependent inhibition of CYP3A4 (unknown origin); type: ADME
Chain of Cytochrome P450 3A4 (P08684 whole entry): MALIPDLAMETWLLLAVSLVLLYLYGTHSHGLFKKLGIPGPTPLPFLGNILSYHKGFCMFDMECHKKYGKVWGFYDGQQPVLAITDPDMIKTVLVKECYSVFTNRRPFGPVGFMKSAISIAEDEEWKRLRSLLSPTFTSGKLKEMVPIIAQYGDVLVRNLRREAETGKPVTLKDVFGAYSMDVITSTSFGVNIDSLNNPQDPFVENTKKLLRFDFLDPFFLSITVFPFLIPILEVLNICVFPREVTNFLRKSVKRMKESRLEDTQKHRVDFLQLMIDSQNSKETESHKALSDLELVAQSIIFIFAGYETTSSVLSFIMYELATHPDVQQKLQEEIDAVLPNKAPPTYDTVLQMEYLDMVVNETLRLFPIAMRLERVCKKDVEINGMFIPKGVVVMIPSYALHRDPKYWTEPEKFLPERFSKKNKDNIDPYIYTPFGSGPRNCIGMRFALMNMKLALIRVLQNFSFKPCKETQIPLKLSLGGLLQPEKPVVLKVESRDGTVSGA

[36] = Solubility in SGF at pH 1.8 at room temperature incubated for 4 hrs; type: physicochemical

SMILES | IP [1] | IP [2] | Ratio IC50 [3] | Ratio IC50 [4] | Ratio IC50 [5] | Vd [10] | half-life [13] | solubility at 4 h [15] | Papp at 3 h, 1 µM [16] | Papp at 3 h, 1 µM [17] | AUC(0-inf) [20] | AUC(0-inf) [21] | remaining at 4 h [24] | remaining at 4 h [25] | AUC (Canis familiaris [26]) | also measured
O=C1N[C@]2(CC[C@H]3C[C@H]32)n2c1c1c(c(O)c2=O)C(=O)N(Cc2ccc(F)c(Cl)c2)CC1 | 2.5 nM | 600 nM | 3 | 1 | 5 | 0.19 L/kg | 16 h | – | – | – | – | – | – | – | – | clearance [6]: 0.12 mL/min/kg; Vd [7]: 0.12 L/kg; AUC(0-inf) [8]: 189 µM·h; bioavailability [9]: 29%; AUC (Canis familiaris [11]): 47 µM·h; F (Canis familiaris [12]): 27%; half-life [14]: 14 h
CC(C)OC(=O)OCOc1c2c(c3n(c1=O)[C@]1(CC[C@@H]4C[C@@]41CO)N(C)C3=O)CCN(Cc1ccc(F)c(Cl)c1)C2=O | 16 nM | – | – | – | – | – | – | 500 µg/mL (≈ 828 µM) | 26.5 ×10⁻⁶ cm/s | 19.7 ×10⁻⁶ cm/s | 2.55 µM·h | 0.037 µM·h | > 98% | > 98% | – | AUC (Canis familiaris [18]): 5 µM·h; AUC (Canis familiaris [19]): 284 µM·h; AUC [22]: 27.3 µM·h; AUC [23]: 30.4 µM·h
CC(C)OC(=O)OCOc1c2c(c3n(c1=O)[C@@]1(CC[C@H]4C[C@H]41)N(C[C@H](C)O)C3=O)CCN(Cc1ccc(F)c(Cl)c1)C2=O | 178 nM | – | – | – | – | – | – | 250 µg/mL (≈ 404 µM) | 26.7 ×10⁻⁶ cm/s | 23.5 ×10⁻⁶ cm/s | 1.12 µM·h | 0.034 µM·h | > 98% | > 98% | 23 µM·h | AUC (Canis familiaris [27]): 128 µM·h; AUC [28]: 23.9 µM·h; AUC [29]: 33.9 µM·h
CC(C)OC(=O)OCOc1c2c(c3n(c1=O)[C@@]1(CC[C@H]4C[C@H]41)N(C[C@H](C)OP(=O)(O)O)C3=O)CCN(Cc1ccc(F)c(Cl)c1)C2=O | >4200 nM | – | – | – | – | – | – | > 2000 µg/mL | – | – | – | – | > 98% | > 98% | – | AUC (Canis familiaris [30]): 570 µM·h
C[C@H](O)CN1C(=O)c2c3c(c(O)c(=O)n2[C@@]12CC[C@H]1C[C@H]12)C(=O)N(Cc1ccc(F)c(Cl)c1)CC3 | 2 nM | 67 nM | 1.5 | 1 | 1.5 | 0.6 L/kg | 5.9 h | 58 µg/mL (≈ 116 µM) | 14.8 ×10⁻⁶ cm/s | 22.9 ×10⁻⁶ cm/s | – | – | – | – | 11 µM·h | clearance [31]: 3 mL/min/kg; AUC(0-inf) [32]: 10.5 µM·h; bioavailability [33]: 42%; fraction unbound at 4 h, 2.5 µM [34]: 0.012; fraction unbound at 4 h, 2.5 µM [35]: 0.025; TDI (Cytochrome P450 3A4): Not Active; solubility at 4 h [36]: 30 µg/mL (≈ 59.8 µM)
